Results collected from several papers.
Target: Dual serine/threonine and tyrosine protein kinase (DSTYK, Homo sapiens, UniProt Q6XUX3)
Sequence (Q6XUX3 1-929, as in one of the studies): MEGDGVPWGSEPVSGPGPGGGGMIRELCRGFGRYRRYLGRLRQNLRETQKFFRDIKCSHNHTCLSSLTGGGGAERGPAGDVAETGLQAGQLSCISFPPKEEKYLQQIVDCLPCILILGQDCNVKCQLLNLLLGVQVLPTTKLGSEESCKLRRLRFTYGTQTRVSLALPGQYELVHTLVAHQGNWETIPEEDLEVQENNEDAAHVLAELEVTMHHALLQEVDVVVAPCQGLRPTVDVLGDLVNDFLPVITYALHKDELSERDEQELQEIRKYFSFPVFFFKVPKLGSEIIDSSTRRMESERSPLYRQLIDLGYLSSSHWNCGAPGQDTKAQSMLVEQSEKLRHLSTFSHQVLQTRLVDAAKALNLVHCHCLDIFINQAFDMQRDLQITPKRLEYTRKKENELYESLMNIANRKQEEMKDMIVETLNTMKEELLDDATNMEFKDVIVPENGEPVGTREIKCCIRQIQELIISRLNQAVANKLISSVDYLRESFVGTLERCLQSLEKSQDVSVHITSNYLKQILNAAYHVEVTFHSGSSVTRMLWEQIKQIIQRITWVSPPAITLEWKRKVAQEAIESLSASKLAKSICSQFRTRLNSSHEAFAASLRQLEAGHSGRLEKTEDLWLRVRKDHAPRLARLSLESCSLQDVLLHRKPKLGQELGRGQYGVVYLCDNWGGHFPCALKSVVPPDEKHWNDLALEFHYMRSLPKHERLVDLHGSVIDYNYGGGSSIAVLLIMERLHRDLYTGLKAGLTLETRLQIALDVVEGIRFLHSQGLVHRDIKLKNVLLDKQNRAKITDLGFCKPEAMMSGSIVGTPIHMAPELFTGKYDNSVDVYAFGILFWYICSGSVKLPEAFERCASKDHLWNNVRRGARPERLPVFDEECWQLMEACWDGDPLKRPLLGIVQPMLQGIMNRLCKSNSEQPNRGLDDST

CC(C)(C)c1nc2c(s1)c1nc(N)ncc1c1ccc(NS(=O)(=O)c3c(F)cccc3F)c(F)c12 — remaining activity (enzyme activity; inhibitor; radiometric; 1 µM): 83%
CC(C)(O)[C@H]1CC[C@H](Nc2ccc3ncc(-c4cccc(C(F)(F)F)c4)n3n2)CC1 — remaining activity (enzyme activity; inhibitor; 1 µM): 97.1%
CC1=C(C#N)[C@@H](c2ccc3[nH]nc(C)c3c2)C(C#N)=C(c2ccc(Cl)cc2)N1 — remaining binding (cell-free assay; competition with immobilised ligand; 1 µM): 100%
Cc1cnn2ncc(-c3ccnc(N(C)C)n3)c2c1 — remaining binding (binding; 1 µM): 97%
O=C(Nc1cnn(-c2csc(C(=O)NC3COC3)c2)c1)Nc1ccccc1Cl — remaining activity (enzyme activity; inhibitor; 5 µM): 102%
CC(C)(C)c1nc(-c2cccc(NS(=O)(=O)c3c(F)cccc3F)c2F)c(-c2ccnc(N)n2)s1 — remaining activity (enzyme activity; inhibitor; radiometric; 1 µM): 82%
CCCOc1ccc([C@H]2[C@H](C(=O)O)[C@@H](c3ccc4c(c3)OCO4)CN2CC(=O)Nc2c(CC)cccc2CC)cc1 — remaining binding (cell-free assay; competition with immobilised ligand; 1 µM): 73%
O=C1Nc2ccc(Cl)cc2C1=Cc1cc(Cl)c(O)c(Cl)c1 — remaining signal (cell-free assay; 0.5 µM): 89.6%
Cc1ccc(C(=O)Nc2ccc(CN3CCN(C)CC3)c(C(F)(F)F)c2)cc1C#Cc1cnc2cccnn12 — remaining activity (enzyme activity; inhibitor; 23.5 nM): 95%
Cc1sc(C(=O)NC2COC2)cc1-n1cc(NC(=O)Nc2c(F)cccc2Cl)cn1 — remaining activity (enzyme activity; inhibitor; 10 µM): 96.6%
Nc1ncnc2occ(-c3ccc(NC(=O)Nc4cc(C(F)(F)F)ccc4F)cc3)c12 — remaining signal (cell-free assay; inhibitor; 20 µM): 2.8%
Cc1cc(-n2nc(Cc3cc(F)cc(C(F)(F)F)c3)nc2C)ccc1C(N)=O — remaining binding (cell-free assay; competition with immobilised ligand; 1 µM): 97%
Cc1ccc(Nc2nccc(N(C)c3ccc4c(C)n(C)nc4c3)n2)cc1S(N)(=O)=O — remaining activity (enzyme activity; inhibitor; 0.5 µM): 94.3%
CSc1cccnc1N1CCN(Cc2nc3ccccc3[nH]2)CC1 — remaining binding (cell-free assay; competition with immobilised ligand; 1 µM): 76%
N#CCCc1ccc2c(c1)-c1[nH]c3ccc([N+](=O)[O-])cc3c1CC(=O)N2 — remaining signal (cell-free assay; 0.5 µM): 67.1%
